The EternaBench riboswitch data

Test system: MS2 coat protein
Assay: apparent Kd, MS2 coat protein; higher = weaker binding; RNA-MaP array; FMN 200 µM where present
Method in brief: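 The apparent Kd is the median of filtered binding-curve fits, one per cluster, to green signal normalised to red-channel RNA signal and control-cluster median Fmax. The clusters were on Illumina sequencing chips, and stalled E. coli RNA polymerase had transcribed the designs on them. Titration used SNAP-549-labelled MS2 coat protein from 0.7 or 1.5 nM, doubling to 3 µM, without and then with constant ligand, in 100 mM Tris-HCl pH 7.5, 80 mM KCl, 4 mM MgCl2, BSA, DTT, yeast tRNA and Tween-20.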

[1] = designed as: ON switch for flavin mononucleotide, no ligand
[2] = ligand present: flavin mononucleotide, designed as: ON switch for flavin mononucleotide
[3] = designed as: OFF switch for flavin mononucleotide, no ligand
[4] = ligand present: flavin mononucleotide, designed as: OFF switch for flavin mononucleotide

Sequence: GGCGAACGGGCUUACAUGAGGAUCACCCAUGUAGACUCAUGGUAGGAUAUGCUGAACAAAGUUCAGCAGAAGGGCCGGUGAGCU
- apparent Kd [1]: 86.6 nM
- apparent Kd [2]: 46.3 nM

Sequence: GGCGGACGAAACAUGAGGAUCACCCAUGUGUUAUAAUUAAUAUAGGAUAUGUUUAUACUUUUUGGGCAGAAGGAUGAUAAUGCC
- apparent Kd [1]: 18.5 nM
- apparent Kd [2]: 16.2 nM

Sequence: GGCGGAGACGUUAACAUGAGGAUCACCCAUGUCGAAGGAGAUGAGGAUAUCGCAUACGAUGUAUGUGAGAAGGCAUGGUCUGCC
- apparent Kd [1]: 30 nM
- apparent Kd [2]: 10.6 nM

Sequence: GGCGGCGGACAAGGAUAUAAGACGCGGACCAAAUUAGAAGGUGUCAUCUGGCAAUGCGAAAGCAGACAUGAGGAUCACCCAUGU
- apparent Kd [1]: 78.9 nM
- apparent Kd [2]: 72.7 nM

Sequence: GGCGGGCGGGAGGAUAUUCGGGCUGUUUGGCUUGGAGAAGGCUCGACAUGAGGAUCACCCAUGUUUGGGUCGUC
- apparent Kd [3]: 18 nM
- apparent Kd [4]: 37.8 nM

Sequence: GGCGGUAAUGAGAAGGGUCACAUGAGGAUCACCCAUGUGCUCUUCGCCGUGACAGGAUAUCAUUGCCGUCAGGUUAGAUUUUUG
- apparent Kd [3]: 7.99 nM
- apparent Kd [4]: 25.4 nM

Sequence: GGCGGUCGGGAGGAUAUUCGGGCUGUUUGGCUUGGAGAAGGCUCGACAUGAGGAUCACCCAUGUAAGUGUUCUU
- apparent Kd [3]: 376 nM
- apparent Kd [4]: 406 nM

Sequence: GGGAAGGGCGGAGGAUAUCGACAUGAGGAUCACCCAUGUAUCACCCAUGUAUGAGAAGGUUGGAAGGAUUAAAACGUGAGGGUC
- apparent Kd [3]: 57.6 nM
- apparent Kd [4]: 44.3 nM

Sequence: GGGCAAAAGUAGAAGGGAUAUACGAAAAGUAUAUCAGGAUAUACAUGAGGAUCACCCAUGUUCUGAAAGUGAAAAUCCUCCCUA
- apparent Kd [3]: 40.8 nM
- apparent Kd [4]: 317 nM

Sequence: GGGCAACAUGAGGAUCACCCAUGUGAGGAUAUGGGCCCGGGCCCGAAAGGGCCCGGGCCCAGAAGGCACAGCCC
- apparent Kd [3]: 17.9 nM
- apparent Kd [4]: 17.1 nM

Sequence: GGGCCCGGAGGAUAUACAAUUUUGGGCCGAAAGGCCCGGGUACAUGAGGAUCACCCAUGUAGAAGGCCGGGUUU
- apparent Kd [3]: 31.9 nM
- apparent Kd [4]: 311 nM

Sequence: GGGCCCGGUGUGAGGAUAUUGGGUCUGAAAGGGCUCGAGAAGGCACAUGAGGAUCACCCAUGUAAGCCGGGCCC
- apparent Kd [3]: 16.7 nM
- apparent Kd [4]: 13.7 nM

Sequence: GGGCCGGUGGAGAAGGAGCUUGCAAAAUGCAUGCUAGGAUAUCCACAUGAGGAUCACCCAUGUGGGAAUAUCUGGUUUUCACAG
- apparent Kd [3]: 3.98 nM
- apparent Kd [4]: 5.05 nM

Sequence: GGGCGACAUGAGGAUCACCCAUGUAACCAAAACGAAGGAUAUGGGCCUGAACGUCCAGGACUAGAAGGUCGGAAAC
- apparent Kd [1]: 22 nM
- apparent Kd [2]: 18 nM

Sequence: GGGCUGUCAGGAUAUUUUGGGCCCGGGUAAACCCGGGCCCGGGAGAAGGGACAUGAGGAUCACCCAUGUGGCCC
- apparent Kd [3]: 34.7 nM
- apparent Kd [4]: 37.3 nM

Sequence: GGGUACAGCGGAGGAUAUCAUGUAAAUACAUGAGGAUCACCCAUGUCGAUGGAGACAUCGGAGAUUGAGAAGGCCGAUGUACCG
- apparent Kd [1]: 173 nM
- apparent Kd [2]: 9.99 nM

Sequence: GGGUACAGUGAGAAGGUCUGCGGAUUCCUUAACAUGAGGAUCACCCAUGUAGAAGGAUAUCACAGGUAAAGGUCGGCUAACGAU
- apparent Kd [3]: 5.36 nM
- apparent Kd [4]: 6.58 nM

Sequence: GGGUACAUCGGAGGAUAUAAUGUAAAUACAUGAGGAUCACCCAUGUCGAUGGAGACAUCGGAGAUUGAGAAGGCCGAUGUACCG
- apparent Kd [1]: 110 nM
- apparent Kd [2]: 38.4 nM

Sequence: GGGUACAUCGGAGGAUAUCAUGUAAAUACAUGAGGAUCACCCAUGUCGAUGGAGACAUCGGAGAUUGAGAAGGCCGAUGUACCG
- apparent Kd [1]: 452 nM
- apparent Kd [2]: 25.9 nM

Sequence: GGGUACAUCGGAGGAUAUCAUGUAAAUACAUGAGGAUCACCCAUGUCGAUGGAGACAUCGGAGAUUGAGAAGGCCGAUGUACUG
- apparent Kd [1]: 169 nM
- apparent Kd [2]: 8.5 nM

Sequence: GGGUACAUCGGAGGAUAUCAUGUAAAUACAUGAGGAUCACCCAUGUCGAUGGAGACAUCGGAGGUUGAGAAGGCCGAUGUACCG
- apparent Kd [1]: 961 nM
- apparent Kd [2]: 18.5 nM

Sequence: GGGUACAUCGGAGGAUAUCAUGUAGAUACAUGAGGAUCACCCAUGUCGUACGAGAGUACGGAGAUUGAGAAGGCCGAUGUACCG
- apparent Kd [1]: 31 nM
- apparent Kd [2]: 14.7 nM

Sequence: GGGUACCUCGGAGGAUAUCAUGUAAAUACAUGAGGAUCACCCAUGUCGAUGGAGACAUCGGAGAUUGAGAAGGCCGAUGUACCG
- apparent Kd [1]: 168 nM
- apparent Kd [2]: 9.32 nM
